Measurements: ChEMBL document CHEMBL3112482, “Nonclassical antifolates, part 5. Benzodiazepine analogs as a new class of DHFR inhibitors: synthesis, antitumor testing and molecular modeling study” (Eur J Med Chem, 2014)

Legend:
Assay type in all cases: functional
Cancer cell lines [1] = assay: Ratio of 5-FU TGI to compound TGI for human ovarian cancer cells
SN12C = assay: Growth inhibition of human SN12C cells at 10 uM after 48 hrs; settings: read-out: GI
How it was run: (§1)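 NCI 60-cell-line disease-oriented human tumor panel, single-dose primary screen at 10 µM. Data given as mean-graph percent growth of treated cells, reported as percent growth inhibition (GI %).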

COLO 205 = assay: Growth inhibition of human COLO205 cells at 10 uM after 48 hrs; settings: COLO 205, 48 h, read-out: GI
How it was run: (§2)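 Single-dose primary screen in the NCI 60 human tumour cell line panel, run at the NCI facility. The panel covers nine subpanels: leukaemia, non-small cell lung, colon, CNS, melanoma, ovarian, renal, prostate and breast. Read-out was percent growth of treated cells, shown as a mean graph and reported as percent growth inhibition.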

Cancer cell lines [2] = assay: Ratio of 5-FU TGI to compound TGI for human colon cancer cells
Cancer cell lines [3] = assay: Ratio of 5-FU TGI to compound TGI for human non-small cell lung cancer cells
[4] = Cytotoxicity against human leukemia cells at 10 uM after 48 hrs; settings: Leukemia cell
Cancer cell lines [5] = assay: Ratio of 5-FU GI50 to compound GI50 for human breast cancer cells
How it was run: (§3)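 Compounds passing the NCI single-dose primary screen were retested across the 60 human tumour cell lines (nine subpanels) over a 5-log dose range. GI50, TGI and LC50 were recorded for each cell line, with 5-fluorouracil run as the reference drug. Subpanel values for compound and 5-FU were then compared.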

Melanoma cell [6] = assay: Ratio of 5-FU LC50 to compound LC50 for human melanoma cells; how it was run: as §3
[7] = Cytotoxicity against human colon cancer cells at 10 uM after 48 hrs; settings: Cancer cell lines; for CC50: read-out: LC50 (the source's name); how it was run: as §2
Cancer cell lines [8] = assay: Ratio of 5-FU GI50 to compound GI50 for human CNS cancer cells; how it was run: as §3
DU-145 = assay: Growth inhibition of human DU145 cells at 10 uM after 48 hrs; settings: DU-145, 48 h, read-out: GI; how it was run: as §2
[9] = Cytotoxicity against human non-small cell lung cancer cells at 10 uM after 48 hrs; settings: Cancer cell lines; for CC50: read-out: LC50 (the source's name); how it was run: as §2
786-0 = assay: Growth inhibition of human 786-0 cells at 10 uM after 48 hrs; settings: 786-0, 48 h, read-out: GI; how it was run: as §2
Leukemia cell [10] = assay: Ratio of 5-FU GI50 to compound GI50 for human leukemia cells; how it was run: as §3
BT-549 = assay: Growth inhibition of human BT549 cells at 10 uM after 48 hrs; settings: BT-549, 48 h, read-out: GI; how it was run: as §2
CAKI-1 = assay: Growth inhibition of human CAKI-1 cells at 10 uM after 48 hrs; settings: CAKI-1, 48 h, read-out: GI; how it was run: as §2
ACHN = assay: Growth inhibition of human ACHN cells at 10 uM after 48 hrs; settings: read-out: GI; how it was run: as §2
SK-MEL-2 = assay: Growth inhibition of human SK-MEL-2 cells at 10 uM after 48 hrs; settings: SK-MEL-2, 48 h, read-out: GI; how it was run: as §1
Cancer cell lines [11] = assay: Ratio of 5-FU TGI to compound TGI for human renal cancer cells
U-251 = assay: Growth inhibition of human U251 cells at 10 uM after 48 hrs; settings: U-251, 48 h, read-out: GI; how it was run: as §1
Malme-3M = assay: Growth inhibition of human MALME-3M cells at 10 uM after 48 hrs; settings: read-out: GI; how it was run: as §2
Cancer cell lines [12] = assay: Ratio of 5-FU LC50 to compound LC50 for human breast cancer cells; how it was run: as §3
NCI-H226 = assay: Growth inhibition of human NCI-H226 cells at 10 uM after 48 hrs; settings: NCI-H226, 48 h, read-out: GI; how it was run: as §2
Cancer cell lines [13] = assay: Ratio of 5-FU GI50 to compound GI50 for human non-small cell lung cancer cells; how it was run: as §3
Cancer cell lines [14] = assay: Ratio of 5-FU GI50 to compound GI50 for human prostate cancer cells; how it was run: as §3
[15] = Cytotoxicity against human melanoma cells at 10 uM after 48 hrs; settings: Melanoma cell; for CC50: read-out: LC50 (the source's name); how it was run: as §2
Cancer cell lines [16] = assay: Ratio of 5-FU TGI to compound TGI for human prostate cancer cells
Cancer cell lines [17] = assay: Ratio of 5-FU LC50 to compound LC50 for human renal cancer cells; how it was run: as §3
Leukemia cell [18] = assay: Ratio of 5-FU LC50 to compound LC50 for human leukemia cells; how it was run: as §3
KM12 = assay: Growth inhibition of human KM12 cells at 10 uM after 48 hrs; settings: KM12, 48 h, read-out: GI; how it was run: as §2
HT-29 = assay: Growth inhibition of human HT-29 cells at 10 uM after 48 hrs; settings: HT-29, 48 h, read-out: GI; how it was run: as §2
Melanoma cell [19] = assay: Ratio of 5-FU GI50 to compound GI50 for human melanoma cells; how it was run: as §3
[20] = Cytotoxicity against human CNS cancer cells at 10 uM after 48 hrs; settings: Cancer cell lines; for CC50: read-out: LC50 (the source's name)
[21] = Growth inhibition of human RXF393 cells at 10 uM after 48 hrs; settings: RXF 393, 48 h, read-out: GI; how it was run: as §2
Cancer cell lines [22] = assay: Ratio of 5-FU GI50 to compound GI50 for human ovarian cancer cells; how it was run: as §3
NCI-H522 = assay: Growth inhibition of human NCI-H522 cells at 10 uM after 48 hrs; settings: NCI-H522, 48 h, read-out: GI; how it was run: as §2
HOP-62 = assay: Growth inhibition of human HOP62 cells at 10 uM after 48 hrs; settings: HOP-62, 48 h, read-out: GI; how it was run: as §2
OVCAR-8 = assay: Growth inhibition of human OVCAR8 cells at 10 uM after 48 hrs; settings: OVCAR-8, 48 h, read-out: GI; how it was run: as §2
MDA-MB-435 = assay: Growth inhibition of human MDA-MB-435 cells at 10 uM after 48 hrs; settings: MDA-MB-435, 48 h, read-out: GI; how it was run: as §2
[23] = Cytotoxicity against human prostate cancer cells at 10 uM after 48 hrs; settings: Cancer cell lines
Cancer cell lines [24] = assay: Ratio of 5-FU LC50 to compound LC50 for human CNS cancer cells; how it was run: as §3
CCRF-CEM = assay: Growth inhibition of human CCRF-CEM cells at 10 uM after 48 hrs; settings: read-out: GI; how it was run: as §2
MDA-MB-468 = assay: Growth inhibition of human MDA-MB-468 cells at 10 uM after 48 hrs; settings: MDA-MB-468, 48 h, read-out: GI; how it was run: as §2
HCT-116 = assay: Growth inhibition of human HCT116 cells at 10 uM after 48 hrs; settings: HCT-116, 48 h, read-out: GI; how it was run: as §2
SF-295 = assay: Growth inhibition of human SF295 cells at 10 uM after 48 hrs; settings: SF-295, 48 h, read-out: GI; how it was run: as §1
LOX IMVI = assay: Growth inhibition of human LOXIMVI cells at 10 uM after 48 hrs; settings: read-out: GI; how it was run: as §2

COc1cc(/C=C2\CCCc3c2nc(C)nc3-c2cc(OC)c(OC)c(OC)c2)cc(OC)c1OC
Ratio (Cancer cell lines [1]): 15
inhibition of growth at 10 µM (SN12C): 89.2%
inhibition of growth at 10 µM (COLO 205): 80.9%
Ratio (Cancer cell lines [2]): 15
Ratio (Cancer cell lines [3]): 15
GI50 [4]: 1.1 µM
LC50 [4]: > 100 µM
TGI [4]: 62.5 µM
RatioGI50 (Cancer cell lines [5]): 15
RatioLC50 (Melanoma cell [6]): 15
GI50 [7]: 0.9 µM
TGI [7]: 67.3 µM
CC50 [7]: 76.2 µM
RatioGI50 (Cancer cell lines [8]): 15
inhibition of growth at 10 µM (DU-145): 95.1%
GI50 [9]: 2.7 µM
TGI [9]: > 100 µM
CC50 [9]: > 100 µM
inhibition of growth at 10 µM (786-0): 82%
RatioGI50 (Leukemia cell [10]): 15
inhibition of growth at 10 µM (BT-549): 97.1%
inhibition of growth at 10 µM (CAKI-1): 88.6%
inhibition of growth at 10 µM (ACHN): 87.5%
inhibition of growth at 10 µM (SK-MEL-2): 73.4%
Ratio (Cancer cell lines [11]): 15
inhibition of growth at 10 µM (U-251): 90.2%
inhibition of growth at 10 µM (Malme-3M): 69.8%
RatioLC50 (Cancer cell lines [12]): 15
inhibition of growth at 10 µM (NCI-H226): 62.4%
RatioGI50 (Cancer cell lines [13]): 15
RatioGI50 (Cancer cell lines [14]): 15
GI50 [15]: 1.4 µM
TGI [15]: 3.1 µM
CC50 [15]: > 100 µM
Ratio (Cancer cell lines [16]): 15
RatioLC50 (Cancer cell lines [17]): 15
RatioLC50 (Leukemia cell [18]): 15
inhibition of growth at 10 µM (KM12): 97.1%
inhibition of growth at 10 µM (HT-29): 92.1%
RatioGI50 (Melanoma cell [19]): 15
GI50 [20]: 34.5 µM
TGI [20]: > 100 µM
CC50 [20]: > 100 µM
inhibition of growth at 10 µM [21]: 77.4%
RatioGI50 (Cancer cell lines [22]): 15
inhibition of growth at 10 µM (NCI-H522): 48.2%
inhibition of growth at 10 µM (HOP-62): 78%
inhibition of growth at 10 µM (OVCAR-8): 94.1%
inhibition of growth at 10 µM (MDA-MB-435): 94.8%
GI50 [23]: 1.8 µM
LC50 [23]: > 100 µM
TGI [23]: > 100 µM
RatioLC50 (Cancer cell lines [24]): 15

COc1cc(/C=C2\CCCC3=C(c4cc(OC)c(OC)c(OC)c4)Nc4ccccc4N=C32)cc(OC)c1OC
Ratio (Cancer cell lines [1]): 11
inhibition of growth at 10 µM (COLO 205): 99.8%
Ratio (Cancer cell lines [2]): 11
Ratio (Cancer cell lines [3]): 11
GI50 [4]: 1.4 µM
LC50 [4]: > 100 µM
TGI [4]: 5 µM
RatioGI50 (Cancer cell lines [5]): 11
RatioLC50 (Melanoma cell [6]): 11
GI50 [7]: 1.6 µM
TGI [7]: 5.2 µM
CC50 [7]: 36.4 µM
RatioGI50 (Cancer cell lines [8]): 11
inhibition of growth at 10 µM (DU-145): 95.1%
GI50 [9]: 2.8 µM
TGI [9]: 28 µM
CC50 [9]: 73.6 µM
inhibition of growth at 10 µM (786-0): 98.2%
RatioGI50 (Leukemia cell [10]): 11
inhibition of growth at 10 µM (CAKI-1): 93.5%
inhibition of growth at 10 µM (SK-MEL-2): 82.1%
Ratio (Cancer cell lines [11]): 11
RatioLC50 (Cancer cell lines [12]): 11
RatioGI50 (Cancer cell lines [13]): 11
RatioGI50 (Cancer cell lines [14]): 11
GI50 [15]: 1.7 µM
TGI [15]: 5.6 µM
CC50 [15]: 71.4 µM
Ratio (Cancer cell lines [16]): 11
RatioLC50 (Cancer cell lines [17]): 11
inhibition of growth at 10 µM (CCRF-CEM): 95.7%
RatioLC50 (Leukemia cell [18]): 11
RatioGI50 (Melanoma cell [19]): 11
GI50 [20]: 6.8 µM
TGI [20]: 94.3 µM
CC50 [20]: > 100 µM
RatioGI50 (Cancer cell lines [22]): 11
inhibition of growth at 10 µM (OVCAR-8): 81.4%
inhibition of growth at 10 µM (MDA-MB-435): 96.8%
GI50 [23]: 2.3 µM
LC50 [23]: > 100 µM
TGI [23]: 53.4 µM
RatioLC50 (Cancer cell lines [24]): 11

Cc1nc2c(c(-c3ccc(Br)cc3)n1)CCC/C2=C\c1ccc(Br)cc1
inhibition of growth at 10 µM (SN12C): < 30%
inhibition of growth at 10 µM (COLO 205): < 30%
inhibition of growth at 10 µM (DU-145): < 30%
inhibition of growth at 10 µM (786-0): < 30%
inhibition of growth at 10 µM (BT-549): < 30%
inhibition of growth at 10 µM (MDA-MB-468): < 30%
inhibition of growth at 10 µM (CAKI-1): < 30%
inhibition of growth at 10 µM (ACHN): < 30%
inhibition of growth at 10 µM (HCT-116): 55.8%
inhibition of growth at 10 µM (SK-MEL-2): < 30%
inhibition of growth at 10 µM (SF-295): < 30%
inhibition of growth at 10 µM (U-251): < 30%
inhibition of growth at 10 µM (Malme-3M): < 30%
inhibition of growth at 10 µM (NCI-H226): < 30%
inhibition of growth at 10 µM (CCRF-CEM): < 30%
inhibition of growth at 10 µM (LOX IMVI): < 30%
inhibition of growth at 10 µM (KM12): < 30%
inhibition of growth at 10 µM (HT-29): < 30%
inhibition of growth at 10 µM [21]: < 30%
inhibition of growth at 10 µM (NCI-H522): < 30%
inhibition of growth at 10 µM (HOP-62): < 30%
inhibition of growth at 10 µM (OVCAR-8): < 30%
inhibition of growth at 10 µM (MDA-MB-435): < 30%
